According to PubChem BioAssay:
Active and inactive are the calls of the source.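 How the source made its calls, unless noted: active means viability at or under a set limit in both replicates, limit being median viability minus 3 SD (cut at about 48% in these data, passing the limit was not always enough); inconclusive means at or under the limit in just one replicate; inactive means at or above the limit in both replicates.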

How the values were obtained:
[1] = reducers of endogenous Her2 protein level, primary screen, SKBR3 breast tumor cells, AlphaScreen, ATP viability (AID 461;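 active means Her2 level under about 52% in both replicate screens, with viability over 70% of control, limit read from the data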;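 on Her2 level: lower value means less Her2 protein in the cells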;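 on viability: percent of carrier control wells set as 100% viability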); conditions: 18-24 h, measured here: SKBR3 viability, ATP luminescence, at 10 µM
[2] = target: Receptor tyrosine-protein kinase erbB-2 (Homo sapiens) (UniProt P04626); experiment: as above; conditions: 18-24 h, at 10 µM, stronger effect = lower value
Sequence of Receptor tyrosine-protein kinase erbB-2 (Homo sapiens) (P04626 whole entry, looked up): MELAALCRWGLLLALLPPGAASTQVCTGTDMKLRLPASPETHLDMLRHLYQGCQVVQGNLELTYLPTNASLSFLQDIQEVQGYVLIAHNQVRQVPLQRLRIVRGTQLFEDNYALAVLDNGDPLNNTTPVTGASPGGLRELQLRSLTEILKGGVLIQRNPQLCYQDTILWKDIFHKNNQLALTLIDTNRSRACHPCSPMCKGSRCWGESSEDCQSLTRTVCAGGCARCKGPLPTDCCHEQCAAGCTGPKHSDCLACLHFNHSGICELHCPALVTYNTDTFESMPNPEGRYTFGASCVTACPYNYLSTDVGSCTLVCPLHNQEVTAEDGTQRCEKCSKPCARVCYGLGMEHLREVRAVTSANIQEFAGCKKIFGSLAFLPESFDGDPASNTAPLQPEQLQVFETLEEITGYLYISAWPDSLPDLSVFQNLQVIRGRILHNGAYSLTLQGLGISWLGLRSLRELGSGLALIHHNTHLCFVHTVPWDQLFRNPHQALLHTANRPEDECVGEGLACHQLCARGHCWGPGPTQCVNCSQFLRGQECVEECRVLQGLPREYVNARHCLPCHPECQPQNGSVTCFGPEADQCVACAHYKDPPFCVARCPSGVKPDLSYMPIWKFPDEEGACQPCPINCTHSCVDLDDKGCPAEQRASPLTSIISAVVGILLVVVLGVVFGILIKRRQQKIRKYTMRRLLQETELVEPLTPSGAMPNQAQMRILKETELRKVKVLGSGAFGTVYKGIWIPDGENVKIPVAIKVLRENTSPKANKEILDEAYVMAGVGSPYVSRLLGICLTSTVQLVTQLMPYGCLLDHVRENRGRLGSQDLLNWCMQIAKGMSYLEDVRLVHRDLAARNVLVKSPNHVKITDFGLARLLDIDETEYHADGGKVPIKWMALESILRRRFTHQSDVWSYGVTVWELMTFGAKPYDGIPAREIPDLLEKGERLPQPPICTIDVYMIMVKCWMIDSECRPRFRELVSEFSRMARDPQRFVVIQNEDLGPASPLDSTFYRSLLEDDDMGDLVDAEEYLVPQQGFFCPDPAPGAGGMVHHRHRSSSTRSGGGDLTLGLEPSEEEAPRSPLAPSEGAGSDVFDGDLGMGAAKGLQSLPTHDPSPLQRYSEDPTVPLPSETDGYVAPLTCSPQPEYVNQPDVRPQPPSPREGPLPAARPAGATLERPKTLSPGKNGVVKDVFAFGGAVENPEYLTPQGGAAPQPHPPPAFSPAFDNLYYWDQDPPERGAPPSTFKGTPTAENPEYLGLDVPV

[3] = SK-BR-3 cell growth inhibitors, pilot screen, 24 h, human (AID 572;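 active means viability at or below 10% of carrier control in both of two separate runs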;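 further: compound exposure lasted between 18 and 24 h rather than exactly 24 h; 100% = carrier-treated control wells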); conditions: SK-BR-3 viability, CellTiter-Glo luminescence, at 10 µM, stronger effect = lower value
[4] = HUVEC growth inhibition – cell-based, human, primary screen (AID 575;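 active means viability at or below 30% in both replicate assays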;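 further: 100% = median of untreated cell wells with 0.1% DMSO on each plate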); conditions: HUVEC proliferation, CellTiter-Glo luminescence, 72 h; at 10 µM; stronger effect = lower value
Method in brief: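 system = HUVEC primary cells | amount = 1250 cells/well | buffer or medium = supplemented EBM, 2% fetal bovine serum | dosing = single-point 10 µM, DMSO 0.1% final | times = 72 h compound incubation | detection = CTG luminescence | read-out = % viability relative to median vehicle-well signal on each plate | control set = vehicle and MePR control wells | format = collagen-coated 384-well format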

[5] = growth inhibitors of H69AR lung tumor, primary screen, human, duplicate replicates (AID 580); conditions: H69AR lung tumor cells viability, ATP luminescence, 72 h; at 10 µM; stronger effect = lower value;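 further: 100% = mean luminescence of untreated wells and 0% = no signal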
[6] = reversal of MRP1-mediated doxorubicin resistance, pilot screen, H69AR cells, doxorubicin co-treatment (AID 601;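 active means viability loss from added drug above about 55%, and viability with drug at most 40%, in both replicates, limit read from the data, passing the limit was not always enough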); conditions: CellTiter-Glo, 72 h, at 10 µM; for differential viability (reversal): stronger effect = higher value
[7] = 384-well plate pilot, post-Golgi transport modulator project, inhibition of yeast transport mutant growth (AID 636; in the data active means inhibition above about 31%); conditions: absorbance 615 nm, about 18 h, stronger effect = higher value
[8] = growth suppression of yeast trafficking mutant, preliminary HTS, modulators of trafficking downstream of Golgi apparatus project, 1536-format plate, OD 615 nm (AID 637; in the data active means inhibition above about 30%); conditions: yeast transport mutant growth, absorbance 615 nm, 18 h; stronger effect = higher value
[9] = H69AR cells + 2 uM doxorubicin, measured here: viability with 2 uM doxorubicin, stronger effect = lower value
[10] = H69AR cells, compound alone cytotoxicity

| SMILES | viability [1] [%] | Her2 level [2] | viability [3] | viability [4] | viability [5] | differential viability (reversal) ([6]; H69AR cells + 2 uM doxorubicin) | viability [6, 9] [%] | viability [6, 10] [%] | inhibition [7] | inhibition [8] |
| --- | --- | --- | --- | --- | --- | --- | --- | --- | --- | --- |
| Cc1cccc(-c2noc(CCC(=O)Nc3ccccc3)n2)c1 | 106 | 93% (inactive) | 106% (inactive) | 79.4% (inactive) | 91.2% (inactive) | 6.29% (inactive) | 84.9 | 91.2 | -7.3% (inactive) | -11.2% (inactive) |
| Cc1nc2ccc(N3C(=O)CCC3=O)cc2[nH]1 | 100 | 101% (inactive) | 100% (inactive) | 97.6% (inactive) | 103% (inactive) | 7.96% (inactive) | 95.2 | 103 | -5.07% (inactive) | -1.45% (inactive) |
| O=C(O)c1cc(Cl)c(Cl)cc1C(=O)N1CCCC1 | 97.5 | 100% (inactive) | 97.5% (inactive) | 87.2% (inactive) | 98.7% (inactive) | -2.26% (inactive) | 101 | 98.7 | -1.79% (inactive) | -1.17% (inactive) |
| CCOC(=O)c1cccc(NC(=O)CSc2nnc(-c3ccoc3C)n2CCOC)c1 | 102 | 92% (inactive) | 102% (inactive) | 91.6% (inactive) | 89.7% (inactive) | -2.74% (inactive) | 92.4 | 89.7 | -1.45% (inactive) | 0.81% (inactive) |
| Cc1nc2cc(-n3ccc(=O)cc3)ccc2n1-c1ccccc1 | 102 | 93% (inactive) | 102% (inactive) | 79.7% (inactive) | 90.5% (inactive) | 13.4% (inactive) | 77.1 | 90.5 | -2.93% (inactive) | -3.49% (inactive) |
| CCOC(=O)c1ccc2nc(NC(NC(C)=O)(C(=O)OC)C(F)(F)F)sc2c1 (stereo not given) | 98.5 | 88.5% (inactive) | 98.5% (inactive) | 82.8% (inactive) | 98.6% (inactive) | 15% (inactive) | 83.6 | 98.6 | -3.03% (inactive) | -1.82% (inactive) |
| COc1ccccc1N1CCN(C(=O)CSc2nc(-c3ccccc3)cc(=O)[nH]2)CC1 | 87.5 | 124% (inactive) | 87.5% (inactive) | 80.8% (inactive) | 88.1% (inactive) | -1.75% (inactive) | 89.8 | 88.1 | -3.16% (inactive) | -6.83% (inactive) |
| CC(C)N(C(=O)CSc1nnc(NC(=O)C2CCC2)s1)C(C)C | 82.5 | 90.5% (inactive) | 82.5% (inactive) | 90.4% (inactive) | 92.9% (inactive) | 3.82% (inactive) | 89 | 92.9 | -1.47% (inactive) | -2.42% (inactive) |
| Cn1c(C(=O)NCC2CCCO2)cc2c(=O)[nH]c3ccccc3c21 (stereo not given) | 81 | 98% (inactive) | 81% (inactive) | 108% (inactive) | 88.4% (inactive) | 4.57% (inactive) | 83.8 | 88.4 | -4.67% (inactive) | -7.05% (inactive) |
| COc1ccccc1NC(=O)c1cc2n(n1)C(C(F)(F)F)CC(c1ccc3c(c1)OCO3)N2 (stereo not given) | 85 | 95% (inactive) | 85% (inactive) | 47.7% (inactive) | 73.3% (inactive) | -13.8% (inactive) | 87.1 | 73.3 | -4.03% (inactive) | -3.33% (inactive) |
| CCOc1ccc(C2C(C#N)=C(N)Oc3cc(C)n(CCN(C)C)c(=O)c32)cc1OCC (stereo not given) | 84 | 79.5% (inactive) | 84% (inactive) | 90.3% (inactive) | 101% (inactive) | 17.7% (inactive) | 83.3 | 101 | -4.32% (inactive) | -1.43% (inactive) |
| Cc1cc(NC(c2cccnc2)c2c(C)[nH]c3ccccc23)no1 (stereo not given) | 97 | 76% (inactive) | 97% (inactive) | 85.1% (inactive) | 89% (inactive) | -8.09% (inactive) | 97 | 89 | -5.6% (inactive) | 3.61% (inactive) |
| Cc1cccc(-c2nnc(SCC#N)n2-c2cccc(Cl)c2)c1 | 90.5 | 83.5% (inactive) | 90.5% (inactive) | 104% (inactive) | 84.6% (inactive) | -3.93% (inactive) | 88.6 | 84.6 | -6% (inactive) | 0% (inactive) |
| O=C(O)CC1NC(=O)N(c2ccccc2)C1=O (stereo not given) | 108 | 85% (inactive) | 108% (inactive) | 109% (inactive) | 99.3% (inactive) | 7.85% (inactive) | 91.5 | 99.3 | -5.33% (inactive) | 0% (inactive) |
| COc1ccc(Cl)cc1Nc1nc(C)cc(=O)[nH]1 | 95 | 86% (inactive) | 95% (inactive) | 80.6% (inactive) | 95.8% (inactive) | 2.12% (inactive) | 93.7 | 95.8 | -3.68% (inactive) | -0.97% (inactive) |
| CN(CC(=O)NCCC1=CCCCC1)S(=O)(=O)c1ccc2c(c1)CCC(=O)N2 | 79 | 113% (inactive) | 79% (inactive) | 91.3% (inactive) | 110% (inactive) | 18% (inactive) | 91.7 | 110 | -2.27% (inactive) | -1.48% (inactive) |
| CCOC(=O)C1CCN(C(=O)COc2ccc(Cl)cc2Cl)CC1 | 109 | 98% (inactive) | 109% (inactive) | 101% (inactive) | 96.2% (inactive) | 10.2% (inactive) | 86.1 | 96.2 | -3.64% (inactive) | -6.35% (inactive) |
| O=C(O)C1CC=CCC1C(=O)Nc1cc(Cl)ccc1Cl (stereo not given) | 86 | 100% (inactive) | 86% (inactive) | 81.2% (inactive) | 93.5% (inactive) | 8.81% (inactive) | 84.7 | 93.5 | 0% (inactive) | -0.82% (inactive) |
| Cc1ccc(S(=O)(=O)Cn2nnnc2CN(Cc2ccco2)CC2CCCO2)cc1 (stereo not given) | 90 | 96.5% (inactive) | 90% (inactive) | 110% (inactive) | 83.3% (inactive) | -0.665% (inactive) | 84 | 83.3 | -2.53% (inactive) | 44.8% (active) |
| CC(Oc1ccc(Cl)cc1Cl)c1nc(-c2ccc(NC(=O)c3cccnc3)cc2)no1 (stereo not given) | 93.5 | 74.5% (inactive) | 93.5% (inactive) | 55% (inactive) | 8.04% (active) | -10.7% (inactive) | 18.8 | 8.04 | 0% (inactive) | 22.2% (inactive) |
| N#Cc1c(N)c(C(=O)c2ccccc2)n2c1CCCC2 | 103 | 71% (inactive) | 103% (inactive) | 97.7% (inactive) | 93.1% (inactive) | -6.13% (inactive) | 99.2 | 93.1 | -8.92% (inactive) | -0.66% (inactive) |
| COc1ccccc1NC(=O)CSc1nnc(CC(=O)Nc2ccccc2)n1C | 96 | 80.5% (inactive) | 96% (inactive) | 113% (inactive) | 91% (inactive) | -2.08% (inactive) | 93.1 | 91 | -2.99% (inactive) | -2% (inactive) |
| COc1cc(OC)c(C2C(C#N)=C(N)OC3=C2C(=O)CC(C)(C)C3)cc1OC (stereo not given) | 85.5 | 106% (inactive) | 85.5% (inactive) | 61.9% (inactive) | 83.2% (inactive) | -1.53% (inactive) | 84.7 | 83.2 | 0.91% (inactive) | -9.02% (inactive) |
| COCCNC(=O)C(C)OC(=O)c1nsc(Cl)c1Cl (stereo not given) | 103 | 108% (inactive) | 103% (inactive) | 110% (inactive) | 99.3% (inactive) | 4.84% (inactive) | 94.5 | 99.3 | -1.08% (inactive) | 25.7% (inactive) |
| Cc1cccc(-c2nnn(CC/C(N)=N/O)n2)c1 | 85 | 84.5% (inactive) | 85% (inactive) | 85.3% (inactive) | 104% (inactive) | -1.3% (inactive) | 105 | 104 | -2.53% (inactive) | -0.16% (inactive) |
| Clc1ccc(CSc2nnc(Cn3cnc4ccccc43)o2)cc1 | 74.5 | 72% (inactive) | 74.5% (inactive) | 48.2% (inactive) | 99.2% (inactive) | 2.03% (inactive) | 97.2 | 99.2 | -4.32% (inactive) | -1.8% (inactive) |
| O=C(CN1C(=O)CSC1=O)N1CCc2ccccc2C1 | 100 | 98% (inactive) | 100% (inactive) | 73.4% (inactive) | 89.6% (inactive) | 0.255% (inactive) | 89.3 | 89.6 | -2.34% (inactive) | -3.5% (inactive) |
| Cc1ccc(NCC(O)C(O)C(O)CO)cc1C (stereo not given) | 113 | 104% (inactive) | 113% (inactive) | 93.4% (inactive) | 94.3% (inactive) | -2.34% (inactive) | 96.6 | 94.3 | -6.93% (inactive) | -8.1% (inactive) |
| Cc1nc(N)c(C#N)c(-c2cccnc2)c1C | 94 | 83.5% (inactive) | 94% (inactive) | 74.3% (inactive) | 102% (inactive) | -13.1% (inactive) | 115 | 102 | -2.4% (inactive) | -2.86% (inactive) |
